Reference: ChEMBL document CHEMBL4425087, “Antibacterial Azaphilones from an Endophytic Fungus, Colletotrichum sp. BS4” (2016)
Converted amounts (≈) assume the structure as drawn. The source made the active and inactive calls. No cut-off for these calls is given here.

What was measured:
Bacillus subtilis = assay: Antibacterial activity against Bacillus subtilis DSM 1088 incubated for 24 hrs by disk diffusion method; assay type: functional
Outline: (§1)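 Standard control strains from the DSMZ collection (Braunschweig): E. coli and B. subtilis as common environmental strains, and S. aureus and P. aeruginosa as human pathogenic clinical strains. Run by the authors' previously described procedure.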

Escherichia coli = assay: Antibacterial activity against Escherichia coli DSM 1116 incubated for 24 hrs by disk diffusion method; assay type: functional; outline: as §1
Staphylococcus aureus = assay: Antibacterial activity against Staphylococcus aureus DSM 799 incubated for 24 hrs by disk diffusion method; assay type: functional; outline: as §1
Pseudomonas aeruginosa = assay: Antibacterial activity against Pseudomonas aeruginosa DSM 22644 incubated for 24 hrs by disk diffusion method; assay type: functional; outline: as §1
THP-1 [1] = assay: Cytotoxicity against human THP1 cells assessed as reduction in cell survival by measuring inhibition of intracellular ATP level at 0.01 to 100 uM after 48 hrs by ATPlite assay; assay type: functional, cell-based
Outline: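 THP-1 human acute monocytic leukemia cells, in vitro. ATPlite luminescence measures depletion of cytoplasmic ATP.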

THP-1 [2] = assay: Cytotoxicity against human THP1 cells assessed as reduction in cell survival by measuring inhibition of mitochondrial metabolic activity at 0.01 to 100 uM after 48 hrs by resazurin assay; assay type: functional, cell-based
Outline: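 Human acute monocytic leukemia THP-1 cells, in vitro. Resazurin-based read-out measures inhibition of mitochondrial metabolic activity.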

Bacillus spizizenii = assay: Antibacterial activity against Bacillus subtilis ATCC 6633 by disk diffusion method; assay type: functional
Brevibacillus brevis = assay: Antibacterial activity against Bacillus brevis by disk diffusion method; assay type: functional

Compound | MIC (Bacillus subtilis; DSM 1088, 24 h) | MIC (Escherichia coli; DSM 1116, 24 h) | MIC (Staphylococcus aureus; DSM 799, 24 h) | MIC (Pseudomonas aeruginosa; DSM 22644, 24 h) | Activity (THP-1 [1]) | Activity (THP-1 [2]) | MIC (Bacillus spizizenii) | MIC (Brevibacillus brevis) | MIC (Bacillus subtilis) | MIC (Escherichia coli) | MIC (Staphylococcus aureus) | MIC (Pseudomonas aeruginosa)
CN[C@@H]1[C@H](O[C@H]2[C@H](O[C@H]3[C@H](O)[C@@H](O)[C@H](N=C(N)N)[C@@H](O)[C@@H]3N=C(N)N)O[C@@H](C)[C@]2(O)C=O)O[C@@H](CO)[C@H](O)[C@H]1O [STREPTOMYCIN] | 5 µg/mL (≈ 8.6 µM) | 1 µg/mL (≈ 1.72 µM) | 5 µg/mL (≈ 8.6 µM) | 10 µg/mL (≈ 17.2 µM) |  |  |  |  |  |  |  | 
CC[C@H](C)C(=O)[C@H]1C(=O)O[C@@]2(C)C(=O)C=C3C=C(C)OC[C@H]3[C@H]12 | > 10 µg/mL | 5 µg/mL (≈ 15.7 µM) | > 10 µg/mL | > 10 µg/mL | inactive | inactive |  |  |  |  |  | 
CCCCCCCCCCCCCCCCCC[C@H](C)C(=O)C1=C2C3=COC(C)=CC3=CC(=O)[C@]2(C)OC1=O |  |  |  |  |  |  | 5 µg/mL (≈ 9.28 µM) | 5 µg/mL (≈ 9.28 µM) |  |  |  | 
CC[C@H](C)C1=C2C(=O)O[C@@]3(C)C(=O)C=C4C=C(C)O[C@@H](O1)[C@@]4(O)[C@@]23O | 0.1 µg/mL (≈ 0.287 µM) | 1 µg/mL (≈ 2.87 µM) | > 10 µg/mL | > 10 µg/mL | inactive | inactive |  |  |  |  |  | 
GENTAMICIN |  |  |  |  |  |  |  |  | 1 µg/mL | 1 µg/mL | 1 µg/mL | 1 µg/mL
CC[C@H](C)C(=O)[C@@H]1C(=O)O[C@@]2(C)C(=O)C=C3C=C(C)OC=C3[C@@H]12 | > 10 µg/mL | > 10 µg/mL | 5 µg/mL (≈ 15.8 µM) | > 10 µg/mL | inactive | inactive |  |  |  |  |  | 
CC[C@H](C)C(=O)[C@H]1C(=O)O[C@@]2(C)C(=O)C=C3C=C(C)OC=C3[C@H]12 [CHERMESINONE B] | > 10 µg/mL | > 10 µg/mL | > 10 µg/mL | > 10 µg/mL | inactive | inactive |  |  |  |  |  | 
